According to ChEMBL document CHEMBL3120138, “Glucocorticoid receptor modulators informed by crystallography lead to a new rationale for receptor selectivity, function, and implications for structure-based design” (J Med Chem, 2014):
The source made the active and inactive calls. The calls are words filed in the database; no cut-off is given here.

How the values were obtained:
[1] = tested on: Rattus norvegicus; test: Antiinflammatory activity in Lewis rat collagen-induced arthritis model assessed as reduction of bone resorption at 30 mg/kg, po administered for 15 days; format: functional, organism-based; parameters: dose 30 mg/kg
Procedure, shortened: (§1)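 Female Lewis rats received collagen injected at the tail base, and disease developed over 14 d. Responding rats (groups of n = 10) were then dosed orally once daily for the next 15 d. Ankle/paw diameter was measured throughout the live phase and summarised as AUC. Hindpaw histology was scored blind from 0 (normal) to 5 (vehicle-level). Statistics used Student's t test vs vehicle, p < 0.01.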

[2] = tested on: Rattus norvegicus; test: Antiinflammatory activity in Lewis rat collagen-induced arthritis model assessed as reduction of cartilage damage at 30 mg/kg, po administered for 15 days; format: functional, organism-based; parameters: dose 30 mg/kg; procedure, shortened: as §1
[3] = tested on: Rattus norvegicus; test: Antiinflammatory activity in po dosed Lewis rat collagen-induced arthritis model assessed as reduction in ankle diameter administered for 15 days measured during compound dosing; format: functional, organism-based; procedure, shortened: as §1
[4] = biological target: T1, Glucocorticoid receptor (Homo sapiens) (UniProt P04150); test: Transactivation of human glucocorticoid receptor expressed in HEK293 cells at 10 uM after 24 hrs by luciferase reporter gene assay relative to control; format: cell-based
T1 sequence (whole entry): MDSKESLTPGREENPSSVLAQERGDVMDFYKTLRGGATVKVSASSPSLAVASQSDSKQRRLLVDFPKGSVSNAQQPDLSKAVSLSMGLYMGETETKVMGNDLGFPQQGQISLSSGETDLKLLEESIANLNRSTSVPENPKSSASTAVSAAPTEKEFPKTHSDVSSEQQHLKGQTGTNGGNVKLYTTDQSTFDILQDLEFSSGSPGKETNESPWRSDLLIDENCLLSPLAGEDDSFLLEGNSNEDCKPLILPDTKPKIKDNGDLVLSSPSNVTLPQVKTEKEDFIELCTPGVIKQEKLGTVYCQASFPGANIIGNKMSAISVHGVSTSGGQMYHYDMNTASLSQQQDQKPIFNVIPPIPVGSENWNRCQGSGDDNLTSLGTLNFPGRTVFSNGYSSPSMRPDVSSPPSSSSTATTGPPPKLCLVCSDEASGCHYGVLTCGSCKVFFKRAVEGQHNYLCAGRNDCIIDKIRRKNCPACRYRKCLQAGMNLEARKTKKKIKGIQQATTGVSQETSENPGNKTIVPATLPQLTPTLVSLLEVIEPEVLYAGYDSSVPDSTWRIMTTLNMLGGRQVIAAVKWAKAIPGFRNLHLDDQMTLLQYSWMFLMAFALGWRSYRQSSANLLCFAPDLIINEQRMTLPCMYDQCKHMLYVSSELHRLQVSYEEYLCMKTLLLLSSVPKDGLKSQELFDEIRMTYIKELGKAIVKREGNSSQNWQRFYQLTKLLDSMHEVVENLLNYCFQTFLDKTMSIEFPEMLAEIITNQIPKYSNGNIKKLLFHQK
Procedure, shortened: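 HEK293 cells were transfected in DMEM with 5% charcoal-stripped FBS, using a CMV-hGR plasmid and a luciferase reporter driven by 2×GRE plus the TK promoter. After overnight incubation, cells were replated and exposed to compound for 24 h, then lysed for luciferase readout.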

Efficacy [4]: 53%
Structure (SMILES): CC/C(=C1\c2ccccc2OCc2cccc(OC)c21)c1cccc(NS(C)(=O)=O)c1
Activity [1]: Active
Activity [2]: Active
Activity [3]: Dose-dependent effect
